# Only a selection was taken, and hits are over-represented in it overall.
# XBP1 UPR activ = activators of adaptive XBP1 UPR arm, primary screen, cell-based, CHO-XBP1 luciferase reporter, luminescence, uHTS | IRE1-XBP1 UPR activation; percent of tunicamycin response, DMSO as zero | 330,000 compounds, 0.33% hits | activation, % at 20 µM | AID 463104, 2010;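 active = versus positive control, 20 µM dose yields 30% or more activation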;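 also: 100% = tunicamycin at 10 µg/mL and 0% = DMSO only wells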
#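 Material – CHO cell line with stable XBP1 luciferase reporter · Buffer or medium – F12 plus 10% FBS · Compound – single point, 20 µM final compound, 1% DMSO · Schedule – 16-18 h cell attachment at 37 °C, then 6 h compound exposure · Signal – Steady-Glo luminescence read · Benchmarks – high control tunicamycin 10 µg/mL final, low control DMSO vehicle only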
# CHOP inh = inhibitors of CHOP promoter induction, primary screen, cell-based, unfolded protein response, luciferase reporter; inhibition, % at 10 µM; CHO-K1 CHOP-promoter luciferase, tunicamycin-induced, 15-18 h; 220,000 compounds, 3.8% hits;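 active = compounds that reduced the stress-induced luciferase reporter signal by more than about 70% of percent inhibition, limit read from the data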;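 also: 0% = tunicamycin plus vehicle and 100% = wells without tunicamycin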
# L major viab = Leishmania major promastigote growth inhibition, primary screen; Leishmania major promastigotes, resazurin fluorescence viability; inhibition, % at 10 µM; 200,000 compounds, 9% hits; AID 1063, 2008; in the data active = inhibition above about 50%;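 also: promastigotes grown with compound for 44 hours at 28 °C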
# T cruzi inh = inhibitors of intracellular T. cruzi growth, primary screen, luminescence, NIH3T3 host cells. 300,000 compounds, 1.4% hits. T. cruzi beta-gal in NIH3T3, 90 h. AID 1885, 2009. inhibition, % (no concentration beside the values);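 active = mean inhibition across valid replicates above about 55%, limit read from the data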;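 also: signal also drops with host cell toxicity which is not excluded here; 0% = plate median of DMSO wells and 100% = zero luminescence signal; higher percent means less beta-gal luminescence so fewer parasites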
#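 Test system: β-gal T. cruzi (Tulahuen C4) inside NIH/3T3 cells / Quantity: 5,000 cells/well / Measured by: luminescence from GalScreen with 0.05% NP40, read after 60 min / Medium: DMEM plus 2% FBS / Measure: parasite load inhibition, % / Reagent: Tulahuen C4 trypomastigotes, 5000/well / Schedule: co-culture of at least 90 h after 3 h attachment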
# UPR CHOP act = activators of apoptotic CHOP UPR arm, primary screen, cell-based, CHO-CHOP luciferase reporter, luminescence, uHTS. UPR activation; percent of tunicamycin response over DMSO baseline. activation, % at 10 µM. 330,000 compounds, 0.34% hits. AID 449763, 2010;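 active = at 10 µM dose, activation of 40% or more, normalized to positive control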;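 also: 100% = tunicamycin at 10 µg/mL and 0% = DMSO alone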
#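 Assay system: CHO cells with stable CHOP pathway luciferase reporter; Buffer or medium: F12 plus 10% serum; Times: 16-18 h cell attachment, then 6 h compound exposure, 37 °C; Signal: luciferase luminescence; Read-out basis: percent activation relative to tunicamycin control; Control set: tunicamycin high control, DMSO low control.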
# Dynein cargo inh = inhibitors of GR-EGFP nuclear translocation, primary screen, dynein cargo transport inhibitor project, imaging, high-content, 3617.4 mouse cells; test concentration mostly 20 µM; stimulated with dexamethasone, 1 µM; active compounds read low; z-score, hits read low; 220,000 compounds, 0.47% hits;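 active = plate z-score of nuclear minus cytoplasmic receptor signal below a set negative limit, without overly bright fluorescence or cell loss, cut at about -3.5 in these data, passing the limit was not always enough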;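 also: z-score of nuclear minus cytoplasmic ring GR-EGFP intensity difference per well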
#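 Buffer or medium: tet-free, stripped-serum medium; Also added: dexamethasone, 1.0 µM final; Technique: high-content fluorescence imaging after fixation; Times: 48 h induction, 1 h compound, 30 min dex at 37 °C; Read-out: per-cell GR-EGFP intensity, nucleus versus surrounding cytoplasmic ring, well-averaged.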
# CHOP confirm = retest of CHOP induction inhibitors, confirmation, cell-based. shares compounds with CHOP inh. AID 504437, 2011. 2,100 compounds, 45% hits. inhibition, % at 10 µM. CHO-CHOP promoter luciferase reporter, tunicamycin-induced, luminescence;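 active = mean of three repeat readings of reporter signal inhibition above a set limit, cut at about 70% in these data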;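 also: 0% = tunicamycin plus vehicle and 100% = wells lacking tunicamycin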
# Active calls of the source: *; nt = no result given.
SMILES,XBP1 UPR activ,CHOP inh,L major viab,T cruzi inh,UPR CHOP act,Dynein cargo inh,CHOP confirm
O=[N+]([O-])c1cc2oc3c(c2c(C=NCc2ccccc2)c1O)CCCC3,-1,99*,11,2,1,-1.3,8
CN(Cc1cn(C)nc1-c1cccc(Cl)c1)Cc1nccn1C,-3,1,nt,-2,-1,0.3,nt
Cn1cnc(S(=O)(=O)NC2CCN(Cc3c(F)cccc3Cl)CC2)c1,0,nt,nt,-13,0,nt,nt
CCOc1ccccc1N(CC(=O)NCc1ccco1)C(=O)CCC(=O)Nc1nccs1,0,nt,nt,7,-2,nt,nt
COc1ccc(CSCC(=O)Nc2ccccc2)cc1[N+](=O)[O-],0,nt,nt,-3,1,nt,nt
O=S(=O)(Nc1cc(Sc2ncn[nH]2)c(O)c2ccccc12)c1ccccc1,11,106*,99*,nt,3,-3.3,77*
COc1cc(NC(=O)COc2ccccc2[N+](=O)[O-])ccc1NC(=O)c1cccs1,nt,104*,-5,-14,nt,0.69,105*
CCC(C)c1ccc(O)c(NC(=O)c2cncc(Br)c2)c1 (stereo unspecified),1,111*,18,2,1,0.82,82*
COC(=O)Cc1ccc2sc(-c3ccccc3)nc2c1,0,5,6,-22,5,-0.48,nt
Cc1cc2cc(CN(Cc3ccco3)C(=O)C3CCCCC3)c(=O)[nH]c2cc1C,6,105*,14,19,-1,0.55,37
Cc1nc(NCc2ccc3c(c2)OCO3)c2nnn(Cc3ccccc3)c2n1,5,101*,-10,11,0,0.67,66
CCOC(=O)N1CCN(CC(=O)Nc2nc3ccc(OC)cc3s2)CC1,-1,nt,nt,-4,3,nt,nt
Cc1cc(C)c2nc(Cl)c(Cl)nc2c1,0,-8,nt,-7,-2,-0.22,nt
O=C(NC(Nc1nc2ccc([N+](=O)[O-])cc2s1)(C(F)(F)F)C(F)(F)F)c1ccccc1Cl,-1,97*,100*,55*,25,-0.5,125*
O=C(CSc1nc(-c2ccccc2)c(-c2ccccc2)[nH]1)Nc1ccc2c(c1)OCO2,0,102*,11,2,0,0.65,19
Cc1ccnc(NC(=O)C2CC(=O)N(c3ccc4c(c3)OCCO4)C2)c1 (stereo unspecified),-4,nt,nt,-11,-1,nt,nt
CCCCCc1cc(=O)oc2c(C(CCN3CCCCC3)c3cc(OC)c(OC)c(OC)c3)c(OC)cc(OC)c12 (stereo unspecified),1,105*,nt,33,7,-6.4,53
O=C(Nc1ccc(-c2nc3ccccc3s2)cc1)C1=COCCO1,-11,104*,-9,0,-6,-0.0091,92*
O=C(N/N=C/c1ccccc1)C(=O)N/N=C/c1ccccc1,-1,nt,nt,-2,0,nt,nt
CC1=Nc2nc(N3CCCCC3)c(C#N)c3c4c(nc(c23)N1)N(c1ccc(C(C)C)cc1)C(=O)C4,-3,108*,59*,12,3,-0.67,83*
O=S(=O)(Nc1ccc(N2CCCCC2)cc1)c1ccc(F)c(F)c1,-4,100*,67*,17,-3,-1.4,11
Cc1ccc(CNCc2cc3c(C(C)(C)C)nn(-c4ccccc4)c3[nH]c2=O)cc1,8,108*,23,29,1,-0.14,71*
COc1ccc(/C=c2\sc3nc(-c4ccccc4OC)nn3c2=O)c(OC)c1,5,102*,-5,-6,0,-3.4,21
CC1CN(CCOc2ccc(F)cc2)CC(C)O1 (stereo unspecified),-1,nt,nt,-4,3,nt,nt
CC(C)(C)c1ccc(C(=O)NNC(=O)c2cccc(Br)c2)cc1,11,102*,-7,1,1,0.27,94*
SMILES,XBP1 UPR activ,CHOP inh,L major viab,T cruzi inh,UPR CHOP act,Dynein cargo inh,CHOP confirm
c1ccc2c(N3CCCC3)nc(-c3ccncc3)nc2c1,7,32,30,4,-2,0.068,nt
COc1ccc(CCNC(=O)c2nnn(-c3ccc4c(c3)OCCO4)c2N)cc1OC,-3,97*,1,-11,-4,-0.84,84*
CCCOc1ccc(N2C(=O)CC(NNC(=O)c3ccc(COc4ccccc4)o3)C2=O)cc1 (stereo unspecified),-2,102*,-2,4,0,0.1,19
COc1ccc(C2C(C#N)=C(N)Oc3cc(N)ccc32)cc1 (stereo unspecified),-1,nt,nt,1,1,nt,nt
O=C(CSc1ncnc2[nH]ncc12)Nc1nc(-c2ccc(F)c(F)c2)cs1,8,99*,14,17,1,-1.7,116*
O=C(CN(C(=O)CNC(=O)c1ccco1)c1ccc(F)cc1)NC1CCCCC1,-3,nt,nt,-4,2,nt,nt
CC(/C=N/n1c(COc2ccccc2)n[nH]c1=S)=C\c1ccccc1,-1,111*,-7,1,1,0.26,-8
Cc1cc(N2CCN(Cc3nc(-c4ccc(Cl)cc4)oc3C)CC2)cc(C)n1,-2,21,nt,19,1,0.15,nt
CC(=O)NC1CC2CCCC(C1)N2Cc1ccc(C)cc1 (stereo unspecified),-6,nt,nt,17,0,nt,nt
COCCNC(=O)CSc1cc(-c2ccccc2)c2ccc(OC)cc2n1,0,37,13,5,-1,-0.42,nt
COc1ccc(OC)c(NC(=O)NCCc2c[nH]c3ccccc23)c1,-4,nt,nt,1,0,nt,nt
Cc1oc(=O)c(NC(=O)c2cccc(Cl)c2)cc1C(=O)c1ccccc1,16,104*,6,-21,12,-0.45,64
O=S(=O)(Nc1ccc(-n2cccc2)cc1)c1ccc(Cl)cc1Cl,2,102*,-6,2,1,-0.2,15
O=C(CN(c1ccc2c(c1)OCCO2)S(=O)(=O)c1ccccc1)NCC1CCCO1 (stereo unspecified),-2,28,-4,4,1,-0.5,nt
CCCOc1ccc(/C=N/NC(=S)Nc2ccccc2[N+](=O)[O-])c(O)c1,nt,101*,98*,8,nt,-0.21,32
COc1ccc2[nH]c(C(=O)NCc3ccccc3)c(C)c2c1,-2,nt,nt,2,6,nt,nt
CCCCn1c(N)c(N(CC(C)C)C(=O)C2CCN(S(=O)(=O)c3ccc(C)c(C)c3)CC2)c(=O)[nH]c1=O,-6,nt,nt,2,1,nt,nt
COc1ccc2oc(=O)c(-c3cn4ccc(C)cc4n3)cc2c1,1,97*,-2,-25,4,-0.68,-30
CC/C(=N/Nc1cccc(C)c1)c1cnnc(SC)n1,3,97*,26,-3,1,-0.13,-71
Cc1ccc(S(=O)(=O)Nc2ccc(NC(=O)Nc3cccc(C(F)(F)F)c3)cc2)cc1,-1,99*,70*,-3,4,2.5,116*

# From PubChem BioAssay
